Assay results as given in ChEMBL document CHEMBL3108729, “Design, synthesis and anticonvulsant evaluation of N-(benzo[d]thiazol-2-ylcarbamoyl)-2-methyl-4-oxoquinazoline-3(4H)-carbothioamide derivatives: a hybrid pharmacophore approach” (Eur J Med Chem, 2013).
Calls of active or inactive are those of the source. No cut-off for these calls is given here.

What was measured:
Rattus norvegicus [1] = assay: Anticonvulsant activity in Wistar rat assessed as inhibition of GABA-induced seizures measuring minimum GABA level per 100 mg whole brain required for 50 % inhibition at 30 mg/kg, po for 7 days (reference value: 51.5 +/- 2.60 ug/100 mg brain); type: functional
Summary of the method: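 Adult Wistar rats in groups of six were dosed orally at 30 mg/kg for 7 days. Whole-brain GABA was then measured enzymatically in ethanol extracts as µg/100 mg tissue. Values are mean ± SEM of six rats versus control (Student's t test).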

Rattus norvegicus [2] = assay: Anticonvulsant activity in Wistar rat assessed as inhibition of GABA-induced seizures measuring minimum GABA level per 100 mg whole brain required for 50 % inhibition at 30 mg/kg, ip as single dose measured after 2 hrs (reference value: 46.4 +/- 5.50 ug/100 mg brain); type: functional; settings: route intraperitoneal
[3] = Neurotoxicity in po dosed albino mouse after 1 hr; type: toxicity, organism-based; settings: in vivo
Mus musculus [4] = assay: Anticonvulsant activity in ip dosed albino mouse assessed as protection against 6 Hz electroshock-induced seizures after 1 hr; type: functional
[5] = Neurotoxicity in po dosed albino rat after 2 hrs; type: toxicity, organism-based; settings: in vivo
Summary of the method: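 Rats on oral fixed-dose testing (30 or 50 mg/kg) were scored for motor impairment in parallel with seizure testing, at five time points from one quarter hour to 4 h. The rotorod end point was failure to keep equilibrium for 1 min.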

Rattus norvegicus [6] = assay: Anticonvulsant activity in po dosed albino rat assessed as protection against maximal electroshock-induced seizures after 2 hrs; type: functional
Mus musculus [7] = assay: Neurotoxicity in albino mouse at 300 mg/kg, ip after 4 hrs by rotorod test; type: toxicity, organism-based; parameters: dose 300 mg/kg, route intraperitoneal; settings: in vivo
Summary of the method: (§1)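 Swiss mice, four per dose, received 30, 100 or 300 mg/kg i.p. and were placed on a rotorod at 0.5 and 4 h. Neurotoxicity meant failure to keep balance for 1 min. The value reported is the minimum dose affecting half or more of the mice.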

Mus musculus [8] = assay: Neurotoxicity in albino mouse at 300 mg/kg, ip after 0.5 hrs by rotorod test; type: toxicity, organism-based; parameters: dose 300 mg/kg, route intraperitoneal; settings: in vivo
Summary of the method: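 Swiss mice (25–30 g), four per dose, got 30, 100 or 300 mg/kg i.p. and were checked on the rotorod at 0.5 and 4 h. Motor impairment meant failure to keep equilibrium on the rod for 1 min. The value is the minimum dose at which half or more of the mice were impaired.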

Mus musculus [9] = assay: Anticonvulsant activity in albino mouse assessed as protection against maximal electroshock-induced seizures at 300 mg/kg, ip measured after 4 hrs; type: functional, organism-based; parameters: dose 300 mg/kg
Mus musculus [10] = assay: Anticonvulsant activity in albino mouse assessed as protection against maximal electroshock-induced seizures at 300 mg/kg, ip measured after 0.5 hrs; type: functional, organism-based; parameters: dose 300 mg/kg
Rattus norvegicus [11] = assay: Anticonvulsant activity in po dosed albino rat assessed as protection against pentylenetetrazole-induced seizure after 2 hrs; type: functional
[12] = Protective index, ratio of TD50 for neurotoxicity to ED50 for protection against pentylenetetrazole-induced seizure in albino rat after 2 hrs; type: toxicity, organism-based; settings: in vivo, read-out: Ratio TD50/ED50
Summary of the method: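 Groups of eight rats were dosed orally at the previously estimated time of peak effect, at several doses, until at least three points fell within 10–90% protection or minimal neurotoxicity. ED50 and TD50 with 95% confidence limits came from regression of the plotted data. Protective index was calculated as TD50/ED50.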

Mus musculus [13] = assay: Neurotoxicity in ip dosed albino mouse after 0.5 hrs by rotorod test; type: toxicity, organism-based; settings: in vivo; summary of the method: as §1
Mus musculus [14] = assay: Anticonvulsant activity in ip dosed albino mouse assessed as protection against maximal electroshock-induced seizures after 0.5 hrs; type: functional; settings: read-out: MED
Mus musculus [15] = assay: Neurotoxicity in ip dosed albino mouse after 4 hrs by rotorod test; type: toxicity, organism-based; settings: in vivo; summary of the method: as §1
Mus musculus [16] = assay: Anticonvulsant activity in ip dosed albino mouse assessed as protection against maximal electroshock-induced seizures after 4 hrs; type: functional; settings: read-out: MED
Rattus norvegicus [17] = assay: Hepatotoxicity in albino rat assessed as change in SGOT level at 25 mg/kg, po for 14 days (reference value: 74.2+/-5.95 units/ml); type: toxicity, organism-based; parameters: dose 25 mg/kg, route oral; settings: in vivo, 336 h
Rattus norvegicus [18] = assay: Hepatotoxicity in albino rat assessed as change in SGPT level at 25 mg/kg, po for 14 days (reference value: 46.1+/-5.25 units/ml); type: toxicity, organism-based; parameters: dose 25 mg/kg, route oral; settings: in vivo, 336 h
in vivo = settings: albino, rat

Compound	Activity (Mus musculus [7])	Activity (Mus musculus [9])	Activity (Mus musculus [10])	MTC (Mus musculus [13]) [mg/kg]	minimal effective dose (Mus musculus [14]) [mg/kg]	minimal effective dose (Mus musculus [16]) [mg/kg]	also measured
CN1C(=O)CC(=O)N(c2ccccc2)c2cc(Cl)ccc21 [CLOBAZAM]							GABA level (Rattus norvegicus [1]): 110 µg/100 mg brain; Activity (Rattus norvegicus [2]): 101 µg
CCC1(C)CC(=O)NC1=O (centres undefined) [ETHOSUXIMIDE]	Non-toxic	inactive	inactive				TD50 at 1 h [3]: 2410 µmol/kg; ED50 (Mus musculus [4]): 1180 µmol/kg; TD50 at 2 h [5]: > 3540 µmol/kg; ED50 (Rattus norvegicus [6]): > 3540 µmol/kg; Activity (Mus musculus [8]): Non-toxic; ED50 (Rattus norvegicus [11]): 1180 µmol/kg; selectivity ratio at 2 h [12]: > 3
Cc1nc2ccccc2c(=O)n1C(=S)NC(=O)Nc1nc2c(Cl)cccc2s1	Non-toxic	inactive	inactive	300			
Cc1nc2cc(F)ccc2c(=O)n1C(=S)NC(=O)Nc1nc2c(Br)cccc2s1	Non-toxic	inactive		300	300		
Cc1nc2cc(F)ccc2c(=O)n1C(=S)NC(=O)Nc1nc2ccc(F)cc2s1		inactive	inactive				
Cc1nc2cc(F)ccc2c(=O)n1C(=S)NC(=O)Nc1nc2ccc(O)cc2s1		inactive	inactive				
Cc1nc2cc(F)ccc2c(=O)n1C(=S)NC(=O)Nc1nc2ccc(Br)cc2s1	Non-toxic	inactive		300	300		
Cc1nc2cc(Cl)ccc2c(=O)n1C(=S)NC(=O)Nc1nc2c(Cl)cccc2s1		inactive			300		MTC (Mus musculus [15]): 300 mg/kg; Activity (Mus musculus [8]): Non-toxic
Cc1nc2cc(Cl)ccc2c(=O)n1C(=S)NC(=O)Nc1nc2c(Br)cccc2s1		inactive	inactive				
Cc1nc2cc(Cl)ccc2c(=O)n1C(=S)NC(=O)Nc1nc2ccc(Cl)cc2s1				300	100	100	
Cc1ccc2nc(NC(=O)NC(=S)n3c(C)nc4ccccc4c3=O)sc2c1	Non-toxic	inactive		300	300		
Cc1nc2cc(Cl)ccc2c(=O)n1C(=S)NC(=O)Nc1nc2ccc(F)cc2s1					300	300	
Cc1nc2ccccc2c(=O)n1C(=S)NC(=O)Nc1nc2cc(Cl)ccc2s1	Non-toxic			100	100	300	
O=C1NC(=O)C(c2ccccc2)(c2ccccc2)N1 [PHENYTOIN]				100	30	30	Activity (Rattus norvegicus [17]): 84.1 U/ml; Activity (Rattus norvegicus [18]): 52.6 U/ml; TD50 at 2 h [5]: > 1980 µmol/kg; ED50 (Rattus norvegicus [6]): 92 µmol/kg; MTC (Mus musculus [15]): 100 mg/kg; ED50 (Rattus norvegicus [11]): > 3540 µmol/kg; selectivity ratio at 2 h (in vivo): > 22
Cc1nc2ccccc2c(=O)n1C(=S)NC(=O)Nc1nc2ccc(F)cc2s1	Non-toxic			300	30	100	
Cc1nc2cc(F)ccc2c(=O)n1C(=S)NC(=O)Nc1nc2ccc(OC(F)(F)F)cc2s1			inactive	100		300	MTC (Mus musculus [15]): 300 mg/kg
Cc1nc2cc(F)ccc2c(=O)n1C(=S)NC(=O)Nc1nc2ccc(Cl)cc2s1	Non-toxic	inactive		100	300		
